Values after ≈ are worked out from the molar mass of the structure shown. Active and inactive are the calls of the source. No cut-off for these calls is given here.
Columns and labels:
Staphylococcus aureus [1] = assay: Antimicrobial activity against methicillin-resistant Staphylococcus aureus ATCC 33592 assessed as bacterial growth inhibitions by CLSI protocol based microdilution method; format: functional
Enterococcus faecalis = assay: Antibiofilm activity against Enterococcus faecalis ATCC 29212 assessed as inhibition of biofilm formation at 2 times MIC after 24 hrs by crystal violet staining based assay relative to control
[2] = Toxicity in CD1 mouse assessed as effect on alanine transferase level at 50 mg/kg, ip administered as single dose measured after 24 hrs; format: organism-based; conditions: in vivo
Method in brief: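 Male CD-1 mice, 8 weeks, 32–37 g, n = 10 per dose. Single IP injection at 5, 20 or 50 mg/kg in 0.9% saline, filter-sterilized; saline vehicle group. Blood taken by cardiac puncture 24 h later. 14 plasma markers measured on a chemistry panel, reported as mean ± SE. Toxicity judged by significance versus controls, normal ranges, dose-dependence and consistency across organ markers.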

Staphylococcus aureus [3] = assay: Antibacterial activity against methicillin resistant Staphylococcus aureus ATCC 700699 persisters assessed as reduction in viability at 16 times MIC by colony counting method; format: functional, organism-based
Method in brief: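 Stationary-phase S. aureus from overnight CAMHB culture (35 °C, 200 rpm), washed thrice in PBS, diluted to ~5 × 10^8 CFU/ml. Incubated with antibiotic at 35 °C, 200 rpm. Aliquots taken at set times, washed, serially diluted in PBS, drop-plated (6 × 6) on TSA with 5% sheep blood. Colonies counted after 18–20 h at 35 °C. Triplicates.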

Compound: O=C(O)c1ccc(-n2cc(CNc3cc(F)cc(C(F)(F)F)c3)c(-c3ccc(C(F)(F)F)cc3)n2)cc1
- MIC (Staphylococcus aureus [1]): 0.78 µg/mL (≈ 1.49 µM)
- inhibition (INH) (Enterococcus faecalis): 90%
- Activity [2]: Non-Toxic
- Activity (Staphylococcus aureus [3]): Active

From ChEMBL document CHEMBL4814057, “4-4-(Anilinomethyl)-3-[4-(trifluoromethyl)phenyl]-1H-pyrazol-1-ylbenzoic acid derivatives as potent anti-gram-positive bacterial agents” (Eur J Med Chem, 2021)
